According to ChEMBL document CHEMBL3992515, “Design, synthesis, and evaluation of a novel series of macrocyclic inhibitors of norovirus 3CL protease” (Eur J Med Chem, 2017):

Tested on: not listed separately
Test: Inhibition of Norovirus 3CLpro using Edans-DFHLQ/GP-Dabcyl as substrate preincubated for 30 mins followed by substrate addition measured after 1 hr by FRET assay
Settings: not given
Method in brief: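 Protease and serial compound dilutions up to 100 μM (or DMSO) held in 20 mM HEPES pH 8, 200 mM NaCl, 0.4 mM EDTA, 60% glycerol, 6 mM DTT at 37°C for 30 min, then substrate added. Fluorescence (ex 360/em 460 nm) read 1 h later, background subtracted (no-protease well). IC50 from variable-slope curve fit; average of at least two determinations.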

SMILES | IC50 [µM]
CC(C)C[C@@H]1NC(=O)OC(c2cccc(Cl)c2)CCCCCNC(=O)CC[C@@H](C(=O)C(=O)NC2CC2)NC1=O (some centres undefined) | 2.3
O=C[C@@H]1CCC(=O)NCCCCCCC(c2cccc(Cl)c2)OC(=O)NC2(CCCCC2)C(=O)N1 (some centres undefined) | > 100
CC(C)C[C@@H]1NC(=O)OC(Cc2ccccc2)CCCCCNC(=O)CC[C@@H](C=O)NC1=O (some centres undefined) | 4.6
CC(C)C[C@@H]1NC(=O)OC(Cc2ccccc2)CC/C=C/CNC(=O)CC[C@@H](C=O)NC1=O (some centres undefined) | 2.5
CC(C)C[C@@H]1NC(=O)OC(c2cccc(Cl)c2)CCCCCNC(=O)CC[C@@H](C=O)NC1=O (some centres undefined) | 1.5
O=C[C@@H]1CCC(=O)NCCCCCC(c2cccc(Cl)c2)OC(=O)NC2(CCCCC2)C(=O)N1 (some centres undefined) | > 100
CCCCCC1CCCCCNC(=O)CC[C@@H](C(O)S(=O)(=O)O)NC(=O)[C@H](CC(C)C)NC(=O)O1 (some centres undefined) | 5.1
CC(C)C[C@@H]1NC(=O)OC(c2cccc(Cl)c2)CCCCCONC(=O)CC[C@@H](C=O)NC1=O (stereo in doubt; 36A) | 30.5
CC(C)C[C@@H]1NC(=O)OC(c2cccc(Cl)c2)CCCCCONC(=O)CC[C@@H](C=O)NC1=O (stereo in doubt; 36B) | 46.7
O=C[C@@H]1CCC(=O)NCCCCCC(c2cccc(Cl)c2)OC(=O)N[C@@H](CC2CCCCC2)C(=O)N1 (stereo in doubt; form 1) | 4.1
O=C[C@@H]1CCC(=O)NCCCCCC(c2cccc(Cl)c2)OC(=O)N[C@@H](CC2CCCCC2)C(=O)N1 (stereo in doubt; form 2) | 6.5

Tested on: Norovirus
Test: Antiviral activity against Norovirus replicon infected in human HG23 cells assessed as inhibition of viral RNA replication after 48 hrs by qRT-PCR method
Format: functional, cell-based
Settings: not given
Method in brief: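 HG23 cells (NV replicon-harboring hepatoma), confluent and semi-confluent, given medium with DMSO (<0.1%) or compound up to 20 μM for 48 h. Total RNA extracted and viral genome quantified by real-time qRT-PCR. EC50 fitted from dose-response; average of at least two determinations.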

SMILES | EC50 [µM]
CC(C)C[C@@H]1NC(=O)OC(c2cccc(Cl)c2)CCCCCONC(=O)CC[C@@H](C=O)NC1=O (stereo in doubt; 36B) | 5.1
O=C[C@@H]1CCC(=O)NCCCCCC(c2cccc(Cl)c2)OC(=O)N[C@@H](CC2CCCCC2)C(=O)N1 (stereo in doubt; form 2) | 2.5

Same assay, conditions: Norovirus, HG23, 48 h

SMILES | EC50 [µM]
CC(C)C[C@@H]1NC(=O)OC(c2cccc(Cl)c2)CCCCCNC(=O)CC[C@@H](C(=O)C(=O)NC2CC2)NC1=O (some centres undefined) | 9.1
O=C[C@@H]1CCC(=O)NCCCCCCC(c2cccc(Cl)c2)OC(=O)NC2(CCCCC2)C(=O)N1 (some centres undefined) | > 20
CC(C)C[C@@H]1NC(=O)OC(Cc2ccccc2)CCCCCNC(=O)CC[C@@H](C=O)NC1=O (some centres undefined) | 8.8
CC(C)C[C@@H]1NC(=O)OC(Cc2ccccc2)CC/C=C/CNC(=O)CC[C@@H](C=O)NC1=O (some centres undefined) | 3.1
CC(C)C[C@@H]1NC(=O)OC(c2cccc(Cl)c2)CCCCCNC(=O)CC[C@@H](C=O)NC1=O (some centres undefined) | 1.8
O=C[C@@H]1CCC(=O)NCCCCCC(c2cccc(Cl)c2)OC(=O)NC2(CCCCC2)C(=O)N1 (some centres undefined) | > 20
CCCCCC1CCCCCNC(=O)CC[C@@H](C(O)S(=O)(=O)O)NC(=O)[C@H](CC(C)C)NC(=O)O1 (some centres undefined) | 3.5
CC(C)C[C@@H]1NC(=O)OC(c2cccc(Cl)c2)CCCCCONC(=O)CC[C@@H](C=O)NC1=O (stereo in doubt; 36A) | 3.6
O=C[C@@H]1CCC(=O)NCCCCCC(c2cccc(Cl)c2)OC(=O)N[C@@H](CC2CCCCC2)C(=O)N1 (stereo in doubt; form 1) | 2.1

Tested on: Murine norovirus
Test: Antiviral activity against MNV replicon infected in mouse RAW264.7 cells assessed as inhibition of viral RNA replication after 24 hrs
Format: functional, cell-based
Settings: not given
Method in brief: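 Confluent RAW264.7 cells infected with MNV at MOI 0.1 for 1 h; inoculum then replaced with medium containing compound (up to 20 μM) or DMSO (0.1%). Further 24 h incubation; virus replication quantified by TCID50 titration. EC50 from dose-response fitting; values average of at least two determinations.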

SMILES | EC50 [µM]
CC(C)C[C@@H]1NC(=O)OC(c2cccc(Cl)c2)CCCCCONC(=O)CC[C@@H](C=O)NC1=O (stereo in doubt; 36B) | 13.4
O=C[C@@H]1CCC(=O)NCCCCCC(c2cccc(Cl)c2)OC(=O)N[C@@H](CC2CCCCC2)C(=O)N1 (stereo in doubt; form 2) | 6.5

Tested on: not listed separately
Test: Cytotoxicity against human HG23 cells after 48 hrs by crystal violet staining-based assay
Format: cell-based
Settings: HG23 cells, read-out: TC50
Method in brief: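 Confluent NV replicon-bearing hepatoma HG23 cells exposed to compound at 1 to 100 μM for 48 h. Cytotoxicity read by CytoTox 96 nonradioactive assay and crystal violet staining; CC50 taken as concentration giving 50% cell death, averaged over at least two determinations.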

SMILES | CC50 at 48 h [µM]
CC(C)C[C@@H]1NC(=O)OC(c2cccc(Cl)c2)CCCCCNC(=O)CC[C@@H](C(=O)C(=O)NC2CC2)NC1=O (some centres undefined) | 53.1
O=C[C@@H]1CCC(=O)NCCCCCCC(c2cccc(Cl)c2)OC(=O)NC2(CCCCC2)C(=O)N1 (some centres undefined) | 53.3
CC(C)C[C@@H]1NC(=O)OC(Cc2ccccc2)CCCCCNC(=O)CC[C@@H](C=O)NC1=O (some centres undefined) | > 100
CC(C)C[C@@H]1NC(=O)OC(Cc2ccccc2)CC/C=C/CNC(=O)CC[C@@H](C=O)NC1=O (some centres undefined) | > 100
CC(C)C[C@@H]1NC(=O)OC(c2cccc(Cl)c2)CCCCCNC(=O)CC[C@@H](C=O)NC1=O (some centres undefined) | > 100
O=C[C@@H]1CCC(=O)NCCCCCC(c2cccc(Cl)c2)OC(=O)NC2(CCCCC2)C(=O)N1 (some centres undefined) | 62.4
CCCCCC1CCCCCNC(=O)CC[C@@H](C(O)S(=O)(=O)O)NC(=O)[C@H](CC(C)C)NC(=O)O1 (some centres undefined) | 78.5
CC(C)C[C@@H]1NC(=O)OC(c2cccc(Cl)c2)CCCCCONC(=O)CC[C@@H](C=O)NC1=O (stereo in doubt; 36A) | 68.3
O=C[C@@H]1CCC(=O)NCCCCCC(c2cccc(Cl)c2)OC(=O)N[C@@H](CC2CCCCC2)C(=O)N1 (stereo in doubt; form 1) | 62.4

Same assay, conditions: hg23, 48 h, 48 h, read-out: TC50 (the source's name)

SMILES | CC50 [µM]
CC(C)C[C@@H]1NC(=O)OC(c2cccc(Cl)c2)CCCCCONC(=O)CC[C@@H](C=O)NC1=O (stereo in doubt; 36B) | 73.8
O=C[C@@H]1CCC(=O)NCCCCCC(c2cccc(Cl)c2)OC(=O)N[C@@H](CC2CCCCC2)C(=O)N1 (stereo in doubt; form 2) | 45.3

Tested on: Murine norovirus
Test: Antiviral activity against MNV replicon infected in mouse RAW264.7 cells assessed as inhibition of viral RNA replication after 24 hrs
Settings: RAW264.7, 24 h

SMILES | EC50 [µM]
CC(C)C[C@@H]1NC(=O)OC(c2cccc(Cl)c2)CCCCCNC(=O)CC[C@@H](C(=O)C(=O)NC2CC2)NC1=O (some centres undefined) | 15.5
O=C[C@@H]1CCC(=O)NCCCCCCC(c2cccc(Cl)c2)OC(=O)NC2(CCCCC2)C(=O)N1 (some centres undefined) | > 20
CC(C)C[C@@H]1NC(=O)OC(Cc2ccccc2)CCCCCNC(=O)CC[C@@H](C=O)NC1=O (some centres undefined) | > 20
CC(C)C[C@@H]1NC(=O)OC(Cc2ccccc2)CC/C=C/CNC(=O)CC[C@@H](C=O)NC1=O (some centres undefined) | > 20
CC(C)C[C@@H]1NC(=O)OC(c2cccc(Cl)c2)CCCCCNC(=O)CC[C@@H](C=O)NC1=O (some centres undefined) | 13.2
O=C[C@@H]1CCC(=O)NCCCCCC(c2cccc(Cl)c2)OC(=O)NC2(CCCCC2)C(=O)N1 (some centres undefined) | > 20
CCCCCC1CCCCCNC(=O)CC[C@@H](C(O)S(=O)(=O)O)NC(=O)[C@H](CC(C)C)NC(=O)O1 (some centres undefined) | 14.6
CC(C)C[C@@H]1NC(=O)OC(c2cccc(Cl)c2)CCCCCONC(=O)CC[C@@H](C=O)NC1=O (stereo in doubt; 36A) | 15.5
O=C[C@@H]1CCC(=O)NCCCCCC(c2cccc(Cl)c2)OC(=O)N[C@@H](CC2CCCCC2)C(=O)N1 (stereo in doubt; form 1) | 4.3
